Assay results collected from several papers.
Lines come from different studies, so protocols differ.
Target: Cyclin-dependent kinase 8 (CDK8, Homo sapiens, UniProt P49336)

SMILES | assay | setting | remaining binding [%]
CNC(=O)[C@@H]1CC[C@@H](n2c(-c3ccc4cnccc4c3)nc3ccc(C(=O)NCc4cccc(C(N)=O)c4)cc32)C1 | binding, competition with immobilised ligand | 1 µM | 100
O=C(c1ccc(Nc2ncc(Cl)c(-c3cc4ccccc4s3)n2)cc1)N1CCC(N2CCCC2)CC1 | binding, competition with immobilised ligand | 1 µM | 100
CN(C)c1ncnc(-c2ccc3nc(Nc4cc(CN5CCN(C(=O)CC(F)(F)F)CC5)ccn4)[nH]c3c2)c1Cl | cell-free assay, competition with immobilised ligand | 1 µM | 90
CN(c1nccc(-c2cnn3ncccc23)n1)C1CC1 | binding | 1 µM | 100
C[C@@]1(Cc2ccc(C#N)cc2)C(=O)N(c2cc(Cl)cc(Cl)c2)c2ncc(C(=O)NC3(c4nc(C5CCC5)no4)CC3)n21 | cell-free assay, competition with immobilised ligand | 1 µM | 100
CCN1CCN(Cc2ccc(C(=O)Nc3ccc(C)c(Oc4ccc5c(c4)CC(=O)N5)c3)cc2C(F)(F)F)CC1 | binding, competition with immobilised ligand | 1 µM | 67
CC1CCCN1c1nccc(-c2cnn3ncccc23)n1 (centres unmarked) | binding | 1 µM | 100
N#CC1(c2ccccn2)CCN(Cc2cc(C(=O)N3CCCC3)c(=O)n3ccccc23)CC1 | cell-free assay, competition with immobilised ligand | 1 µM | 100
O=C(c1ccc(Nc2nccc(-c3cc4ccccc4s3)n2)cc1)N1CCC(N2CCCC2)CC1 | binding, competition with immobilised ligand | 1 µM | 91
COc1ccc2c(O[C@@H]3C[C@H]4C(=O)N[C@]5(C(=O)O)CC5/C=C\CCCCC[C@H](NC(=O)OC5CCCC5)C(=O)N4C3)cc(-c3csc(NC(=O)C(C)C)n3)nc2c1C (some centres unmarked) | cell-free assay, competition with immobilised ligand | 1 µM | 68
Nc1ncc2c(n1)-c1c([nH]c3ccc(C#CC4CC4)cc13)CCCC2 | binding, competition with immobilised ligand | 1 µM | 100
Cc1cnc(Nc2ccc(C(=O)N3CCC(N4CCCC4)CC3)cc2)nc1-c1cc2ccccc2s1 | binding, competition with immobilised ligand | 1 µM | 89
N[C@@H]1CCN(c2nccc(-c3cnn4ncccc34)n2)C1 | binding | 1 µM | 100
O=C1NC(c2ccccn2)Sc2ccccc21 (centres unmarked) | cell-free assay, competition with immobilised ligand | 1 µM | 78
F[C@@H]1CCN(c2nccc(-c3cnn4ncccc34)n2)C1 | binding | 1 µM | 100
O=C(NCC1CCOCC1)c1n[nH]cc1NC(=O)c1c(F)cccc1F | binding, competition with immobilised ligand | 1 µM | 100
C[C@H]1CCN(c2nccc(-c3cnn4ncccc34)n2)C1 | binding | 1 µM | 100
FC(F)(F)Oc1cccc(-c2cnc3ccc(-c4ccncc4)nn23)c1 | cell-free assay, competition with immobilised ligand | 5 µM | 12
CC(=O)C1=C(C)N(c2cccc(C(F)(F)F)c2)C(=O)N[C@@H]1c1ccc(C#N)nc1 | cell-free assay, competition with immobilised ligand | 1 µM | 65.3
c1cnn2ncc(-c3ccnc(N4CCC45COC5)n3)c2c1 | binding | 1 µM | 100
